We go through five molecules from ChEMBL document CHEMBL1125286, “Zatosetron, a potent, selective, and long-acting 5HT3 receptor antagonist: synthesis and structure-activity relationships” (J Med Chem, 1992).

Assay [1] addresses T1, Serotonin 3 (5-HT3) receptor (Rattus norvegicus) (UniProt P35563+Q9JJ16). The experiment in a line: 5-hydroxytryptamine 3 receptor antagonistic activity measured by inhibition of 5-HT-induced bradycardia (iv administration 10 ug/kg dose in urethane-anesthetized rats). The format is functional, organism-based. An outline of the steps:
(§1)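 Urethane-anesthetized rats. First 5HT challenge 30 μg/kg iv gives a transient bradycardia. Once heart rate is back at steady state (≤5 min), test compound or saline goes in via the femoral vein. 5HT 30 μg/kg iv is repeated 15 min later. % inhibition is the difference between first and second bradycardia at peak, each animal its own control. Means ± SEM, groups of 3–16 rats.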

The target of assay [2] is T1, Serotonin 3 (5-HT3) receptor (Rattus norvegicus). The assay can be described thus: 5-hydroxytryptamine 3 receptor antagonistic activity was measured by the inhibition of 5H+ T-induced bradycardia after iv administration of 3 ug/kg dose in urethane-anesthetized rats. The format is functional, organism-based. A digest of the protocol:
(§2)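 Urethane-anesthetized rats; antagonist or saline given iv via femoral vein after heart rate settled (≤5 min) from an initial 5HT challenge (30 µg/kg iv). 5HT was given again 15 min later. Peak bradycardia measured, each rat its own control; % inhibition = difference between first and second responses. Groups of 3–16 rats, means ± SEM.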

Assay [3] shares this target. The assay can be described thus: Inhibition of 5-HT-induced bradycardia by 5-hydroxytryptamine 3+. Type of assay: functional.
Assay [4] has the same target. The assay can be described thus: Compound was tested for the inhibition of 5-HT-induced bradycardia after peroral administration of 0.03 mg/kg at 1 hour in urethane-anesthetized rats. The note with it: at 0.03 mg/kg. The format is functional, organism-based. Further details: dose 0.03 mg/kg. An outline of the steps: (§3)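 Duration study. Antagonist or vehicle is given by oral gavage to conscious rats. Rats are then urethane-anesthetized, surgically prepared and challenged with 5HT 0.03 mg/kg iv at the stated time after dosing. Peak inhibition of bradycardia is measured against vehicle-treated controls. Means ± SEM, groups of 3–11 rats.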

For assay [5] the target is unchanged. The experiment in a line: Compound was tested for the inhibition of 5-HT-induced bradycardia after peroral administration of 0.03 mg/kg at 3 hours in urethane-anesthetized rats. The format is functional, organism-based. The note with it: at 0.03 mg/kg. Also on record: dose 0.03 mg/kg. A digest of the protocol: as §3
Assay [6] shares this target. The assay can be described thus: Compound was tested for the inhibition of 5-HT-induced bradycardia after peroral administration of 0.03 mg/kg at 6 hours in urethane-anesthetized rats. Also on record: dose 0.03 mg/kg. Type of assay: functional, organism-based. The note with it: at 0.03 mg/kg. A digest of the protocol: as §3
The subject of assay [7] is Serotonin 3 receptor (Cavia porcellus). The experiment in a line: In vitro binding affinity was measured for 5-hydroxytryptamine 3 receptor in the guinea pig ileum.
For assay [8], the target named is T1, Serotonin 3 (5-HT3) receptor (Rattus norvegicus). The experiment in a line: Compound was tested for the inhibition of 5-HT-induced bradycardia after peroral administration in urethane-anesthetized rats.
Assay [9] shares this target. The experiment in a line: 5-hydroxytryptamine 3 receptor antagonistic activity as inhibition of 5-HT-induced bradycardia after iv administration of 100 ug/kg dose in urethane-anesthetized rats. Type of assay: functional, organism-based. A digest of the protocol:
as §1

Assay [10] has the same target. The experiment in a line: 5-hydroxytryptamine 3 receptor antagonistic activity was measured by the inhibition of 5H+ T-induced bradycardia after iv administration of 1000 ug/kgetized rats. The format is functional, organism-based. A digest of the protocol: as §1
Assay [11] shares this target. The experiment in a line: 5-hydroxytryptamine 3 receptor antagonistic activity was measured by the inhibition of 5H+ T-induced bradycardia after po administration of 100 ug/kg dose in urethane-anesthetized rats. The format is functional, organism-based. An outline of the steps: (§4)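 Fasted rats dosed by gavage (5 mL/kg) with compound or distilled-water vehicle. Urethane anesthesia and surgical preparation 15–20 min before challenge. 5HT 0.03 mg/kg iv given 1 h after dosing. Peak bradycardia is compared with vehicle-treated controls. Means ± SEM, groups of 3–11 rats.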

For assay [12] the target is unchanged. The assay can be described thus: 5-hydroxytryptamine 3 receptor antagonistic activity was measured by the inhibition of 5H+ T-induced bradycardia after po administration of 1000 ug/kg dose in urethane-anesthetized rats. Type of assay: functional, organism-based. A digest of the protocol: as §4
The target is the same in assay [13]. The assay can be described thus: 5-hydroxytryptamine 3 receptor antagonistic activity was measured by the inhibition of 5H+ T-induced bradycardia after po administration of 30 ug/kg dose in urethane-anesthetized rats. The format is functional, organism-based. A digest of the protocol:
as §4

The target is the same in assay [14]. The experiment in a line: 5-hydroxytryptamine 3 receptor antagonistic activity was measured by the inhibition of 5H+ T-induced bradycardia after po administration of 300 ug/kg dose in urethane-anesthetized rats. Type of assay: functional, organism-based. A digest of the protocol: as §4
The target is the same in assay [15]. The assay can be described thus: Compound was tested for the inhibition of 5-HT-induced bradycardia after peroral administration of 1 mg/kg at 0.5 hours in urethane-anesthetized rats. Type of assay: functional, organism-based. The settings on record: at 1 mg/kg. Also on record: dose 1 mg/kg. A digest of the protocol: (§5)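 Duration study: antagonist or vehicle gavaged to conscious fasted rats (5 mL/kg). Rats were urethane-anesthetized and surgically prepared, then challenged with 5HT 0.03 mg/kg iv at the stated time after dosing. Vehicle-treated rats served as controls. Peak inhibition of bradycardia recorded in groups of 3–11, means ± SEM.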

Assay [16] has the same target. The assay can be described thus: Compound was tested for the inhibition of 5-HT-induced bradycardia after peroral administration of 1 mg/kg at 3 hours in urethane-anesthetized rats. Type of assay: functional, organism-based. Also on record: dose 1 mg/kg. The settings on record: at 1 mg/kg. A digest of the protocol:
as §5

For assay [17] the target is unchanged. The experiment in a line: Compound was tested for the inhibition of 5-HT-induced bradycardia after peroral administration of 1 mg/kg at 1 hour in urethane-anesthetized rats. Type of assay: functional, organism-based. Also on record: dose 1 mg/kg. The note with it: at 1 mg/kg. A digest of the protocol:
as §5

For assay [18] the target is unchanged. The assay can be described thus: Compound was tested for the inhibition of 5-HT-induced bradycardia after intravenous administration of 1 ug/kg dose in urethane-anesthetized rats. The format is functional, organism-based. An outline of the steps:
as §2

The target is the same in assay [19]. The experiment in a line: Compound was tested for the inhibition of 5-HT-induced bradycardia after peroral administration of 10 mg/kg at 1 hour in urethane-anesthetized rats. Type of assay: functional, organism-based. Also on record: dose 10 mg/kg. The note with it: at 10 mg/kg. An outline of the steps: as §3
The target is the same in assay [20]. The experiment in a line: Compound was tested for the inhibition of 5-HT-induced bradycardia after peroral administration of 1000 ug/kg dose in urethane-anesthetized rats. Type of assay: functional, organism-based. A digest of the protocol:
as §4

Assay [21] has the same target. The assay can be described thus: Compound was tested for the inhibition of 5-HT-induced bradycardia after peroral administration of 10 mg/kg at 3 hours in urethane-anesthetized rats. The format is functional, organism-based. Further details: dose 10 mg/kg. The note with it: at 10 mg/kg. A digest of the protocol:
as §3

The target is the same in assay [22]. The experiment in a line: 5-hydroxytryptamine 3 receptor antagonistic activity was measured by the inhibition of 5H+ T-induced bradycardia after iv administration of 1 ug/kg dose in urethane-anesthetized rats. The format is functional, organism-based. A digest of the protocol:
as §1

Assay [23] shares this target. The assay can be described thus: Compound was tested for the inhibition of 5-HT-induced bradycardia after peroral administration of 0.3 mg/kg at 0.5 hours in urethane-anesthetized rats. The note with it: at 0.3 mg/kg. Type of assay: functional, organism-based. Also on record: dose 0.3 mg/kg. An outline of the steps: as §3
The target is the same in assay [24]. The experiment in a line: Compound was tested for the inhibition of 5-HT-induced bradycardia after peroral administration of 0.3 mg/kg at 1 hour in urethane-anesthetized rats. The settings on record: at 0.3 mg/kg. Also on record: dose 0.3 mg/kg. The format is functional, organism-based. A digest of the protocol:
as §3

Assay [25] shares this target. The experiment in a line: Compound was tested for the inhibition of 5-HT-induced bradycardia after peroral administration of 0.3 mg/kg at 3 hours in urethane-anesthetized rats. The format is functional, organism-based. Further details: dose 0.3 mg/kg. The note with it: at 0.3 mg/kg. A digest of the protocol: as §3
Assay [26] has the same target. The experiment in a line: Compound was tested for the inhibition of 5-HT-induced bradycardia after peroral administration of 0.3 mg/kg at 6 hours in urethane-anesthetized rats. The format is functional, organism-based. The note with it: at 0.3 mg/kg. Further details: dose 0.3 mg/kg. A digest of the protocol: as §3

Usually inhibition stands for the relative decrease from the control value, in per cent. Higher therefore signals a strong effect. As usually defined, the ED50 is the midpoint of the dose-response relation. In the case of `CN1[C@@H]2CC[C@H]1C[C@@H](OC(=O)c1cc(Cl)cc3c1OC(C)(C)C3)C2`, the inhibition in assay [1] was determined as 82.7%; in [2], 19.3%; in assay [4] it was 86.2%; in [5], 58%; in assay [6] it was 20.6%. Also, the ED50 in [3] was 0.0046 mg/kg; in assay [8], 0.0088 mg/kg. This molecule also came in with a -Log KB in [7] of 7.92.
As to `CN1C2CCC1CC(OC(=O)c1cccc3oc4ccccc4c13)C2` (configuration not stated), the values for the inhibition in [1], in [9] and in assay [10] were 0%, 12.4% and 66.3%, respectively.
On to `Cc1nccn1CC1CCc2c(c3ccccc3n2C)C1=O` (configuration not stated), for which the inhibition was 18.2% in [11]; 73.4% in assay [12]; 0.3% in [13]; 55.1% in [14]; 74.3% in assay [15]; 6.5% in [16]. Moreover, in assay [17], the inhibition turned out to be 73.4%. The ED50 in assay [3] came out at 0.0033 mg/kg; in [8], 0.316 mg/kg.
For `Cc1cc2c(c(C(=O)OC3CC4CCC(C3)N4C)c1)OC(C)C2` (configuration not stated), the inhibition in assay [1] is 66.7%; in assay [9], 78.2%; in assay [2] it was 14.4%; in assay [18], 3.3%; in assay [19], 74.8%; in [20] it was 11.6%. In assay [21], the inhibition stood at 0%. Further, the figures for the ED50 in [3] and in [8] were 0.0126 mg/kg and 5.17 mg/kg, respectively. In assay [7], this molecule gave a -Log KB of 7.32.
Take `CC1Cc2cc(Cl)cc(C(=O)OC3CC4CCC(C3)N4C)c2O1` (configuration not stated): the inhibition in [22] came out at 5.6%; in assay [1], 69%; in assay [2], 50.8%; in assay [11], 33.1%; in assay [12], 94.7%; in assay [23], 92.6%. In addition, the values for the inhibition in [24], in assay [25] and in assay [26] were 66.2%, 60.5% and 0%, respectively. The ED50 in [3] was found to be 0.0042 mg/kg; in assay [8], 0.179 mg/kg. The -Log KB in assay [7] was determined as 7.88.
